How the values were obtained:
[1] = Biodistribution in athymic nude mice bearing U87MG glioma xenografts; format: in vivo; conditions: female, athymic nu/nu, mouse, iv, total radioactivity
[2] = system: U87MG human glioma xenografts; experiment: as above; format: in vivo
[3] = Solution stability in the kit matrix by radio-HPLC; format: physicochemical; conditions: kit matrix (TPPTS, tricine, mannitol, succinate buffer); monitored by radio-HPLC for 6 h
[4] = system: U87MG glioma xenografts; experiment: SPECT/CT quantification of tumor uptake, U87MG glioma model; format: in vivo, athymic nude mice; conditions: ~37 MBq i.v., SPECT/CT at 60 min p.i.
Outline: (§1)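 Mice bearing U87MG glioma and MDA-MB-231 breast xenografts (4 weeks post-inoculation) got ~37 MBq 99mTc radiotracer (not HPLC-purified) in 0.1 mL saline by tail vein, under ~2.0% isoflurane. Multi-pinhole SPECT (75 projections over 30 min per frame, 2 frames), then CT at 45 kV, 500 μA. Tumors delineated on CT/SPECT; activity taken from a γ-counter-calibrated source standard curve, as %ID/cm3.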

[5] = SPECT/CT quantification of tumor uptake, MDA-MB-231 breast tumor model; format: in vivo, athymic nude mice; conditions: athymic nude, mouse, iv, 37 MBq, total radioactivity
Outline: as §1

[6] = 5 min p.i., U87MG glioma-bearing athymic nude mice

`N=C(N)NCCC[C@@H]1NC(=O)[C@H](CCCCNC(=O)[C@H](CC(=O)O)NC(=O)[C@H](CC(=O)O)NC(=O)[C@H](CC(=O)O)NC(=O)CC[C@H](NC(=O)CCOCCOCCOCCOCCNC(=O)c2ccc(NN)nc2)C(=O)N[C@@H](CC(=O)O)C(=O)N[C@@H](CC(=O)O)C(=O)N[C@@H](CC(=O)O)C(=O)NCCCC[C@@H]2NC(=O)[C@@H](Cc3ccccc3)NC(=O)[C@H](CC(=O)O)NC(=O)CNC(=O)[C@H](CCCNC(=N)N)NC2=O)NC(=O)[C@@H](Cc2ccccc2)NC(=O)[C@H](CC(=O)O)NC(=O)CNC1=O` [^99mTc-P6D-RGD2, [^99mTc(HYNIC-P6D-RGD2)(tricine)(TPPTS)], metal not drawn] gave a tissue uptake at 1 h ([1]; blood, 14 mg/kg) of 0.23 ± 0.01 %ID/g, a tissue uptake at 1 h ([1]; brain, 14 mg/kg) of 0.02 ± 0.01 %ID/g and a tissue uptake at 1 h ([1]; eyes, 14 mg/kg) of 0.23 ± 0.1 %ID/g. For the same compound, the tissue uptake at 1 h ([1]; heart, 14 mg/kg) was 0.2 ± 0.07 %ID/g, the tissue uptake at 1 h ([1]; intestine, 14 mg/kg) was 0.22 ± 0.11 %ID/g and the tissue uptake at 1 h ([1]; kidneys, 14 mg/kg) was 23.9 ± 3.61 %ID/g. It also gave a tissue uptake at 1 h ([1]; liver, 14 mg/kg) of 0.28 ± 0.04 %ID/g, a tissue uptake at 0.5 h ([1]; lungs, 0.1 MBq) of 2.05 ± 0.28 %ID/g and a tissue uptake at 1 h ([1]; lungs, 0.1 MBq) of 1.85 ± 0.2 %ID/g. The tissue uptake at 2 h ([1]; lungs, 0.1 MBq) was 1.11 ± 0.42 %ID/g, the tissue uptake at 0.5 h ([1]; muscle, 0.1 MBq) was 1.79 ± 0.2 %ID/g and the tissue uptake at 1 h ([1]; muscle, 0.1 MBq) was 1.59 ± 0.25 %ID/g. The tissue uptake at 2 h ([1]; muscle, 0.1 MBq) was 0.79 ± 0.23 %ID/g, the tissue uptake at 0.5 h ([1]; spleen, 0.1 MBq) was 2.6 ± 0.37 %ID/g and the tissue uptake at 1 h ([1]; spleen, 0.1 MBq) was 2.58 ± 0.46 %ID/g. The tissue uptake at 2 h ([1]; spleen, 0.1 MBq) was 2.4 ± 0.37 %ID/g, the tissue to tissue ratio at 0.5 h ([1]; tumor and blood, 0.1 MBq) was 2.5 ± 0.33 and the tissue to tissue ratio at 1 h ([1]; tumor and blood, 0.1 MBq) was 6.5 ± 0.58. For the same compound, the tissue to tissue ratio at 2 h ([1]; tumor and blood, 0.1 MBq) was 6.98 ± 4.06, the tissue to tissue ratio at 0.5 h ([1]; tumor and liver, 0.1 MBq) was 0.65 ± 0.15 and the tissue to tissue ratio at 1 h ([1]; tumor and liver, 0.1 MBq) was 0.87 ± 0.17. For the same compound, the tissue to tissue ratio at 2 h ([1]; tumor and liver, 0.1 MBq) was 0.84 ± 0.18, the tissue to tissue ratio at 1 h ([1]; tumor and lung, 14 mg/kg) was 1.1 ± 0.13 and the tissue to tissue ratio at 0.5 h ([1]; tumor and lung) was 1.19 ± 0.35. It also gave a tissue to tissue ratio at 1 h ([1]; tumor and lung) of 1.68 ± 0.1, a tissue to tissue ratio at 2 h ([1]; tumor and lung) of 2.41 ± 0.73 and a tissue to tissue ratio at 0.5 h ([1]; tumor and muscle) of 1.97 ± 0.53. For the same compound, the tissue to tissue ratio at 1 h ([1]; tumor and muscle) was 2 ± 0.36, the tissue to tissue ratio at 2 h ([1]; tumor and muscle) was 3.3 ± 1.24 and the tissue uptake at 0.5 h ([1]; tumor, 0.1 MBq) was 2.85 ± 0.55 %ID/g. The tissue uptake at 1 h ([1]; tumor, 0.1 MBq) was 3.13 ± 0.47 %ID/g, the tissue uptake at 2 h ([1]; tumor, 0.1 MBq) was 2.45 ± 0.9 %ID/g and the “Initial blood radioactivity level, fold higher than ^99mTc-3P-RGD2” value [2, 6] was roughly 3 ×. For the same compound, the “Initial blood radioactivity level, fold higher than ^99mTc-P6G-RGD2” value [2, 6] was roughly 5 ×, the “Integrin αvβ3 specificity of tumor uptake (blocking experiment)” value ([2]; 60 min p.i., with/without coinjection of excess RGD2 (350 μg/mouse or 14 mg/kg)) was “integrin αvβ3-specific” and the “Time remained stable in the kit matrix postlabeling” value [3] was “more than 6 h”.

For `N=C(N)NCCC[C@@H]1NC(=O)[C@H](CCCCNC(=O)CNC(=O)CNC(=O)CNC(=O)CC[C@H](NC(=O)CCOCCOCCOCCOCCNC(=O)c2ccc(NN)nc2)C(=O)NCC(=O)NCC(=O)NCC(=O)NCCCC[C@@H]2NC(=O)[C@@H](Cc3ccccc3)NC(=O)[C@H](CC(=O)O)NC(=O)CNC(=O)[C@H](CCCNC(=N)N)NC2=O)NC(=O)[C@@H](Cc2ccccc2)NC(=O)[C@H](CC(=O)O)NC(=O)CNC1=O` [^99mTc-P6G-RGD2, [^99mTc(HYNIC-P6G-RGD2)(tricine)(TPPTS)], metal not drawn], the tissue uptake at 0.5 h ([1]; lungs, 0.1 MBq) was 4.38 ± 0.55 %ID/g, the tissue uptake at 1 h ([1]; lungs, 0.1 MBq) was 3.83 ± 0.56 %ID/g and the tissue uptake at 2 h ([1]; lungs, 0.1 MBq) was 2.81 ± 0.36 %ID/g. For the same compound, the tissue uptake at 0.5 h ([1]; muscle, 0.1 MBq) was 1.75 ± 0.24 %ID/g, the tissue uptake at 1 h ([1]; muscle, 0.1 MBq) was 1.68 ± 0.33 %ID/g and the tissue uptake at 2 h ([1]; muscle, 0.1 MBq) was 0.83 ± 0.11 %ID/g. It also gave a tissue uptake at 0.5 h ([1]; spleen, 0.1 MBq) of 3.08 ± 0.88 %ID/g, a tissue uptake at 1 h ([1]; spleen, 0.1 MBq) of 2.68 ± 0.57 %ID/g and a tissue uptake at 2 h ([1]; spleen, 0.1 MBq) of 2.31 ± 0.27 %ID/g. It also gave a tissue to tissue ratio at 0.5 h ([1]; tumor and blood, 0.1 MBq) of 14.1 ± 1.25, a tissue to tissue ratio at 1 h ([1]; tumor and blood, 0.1 MBq) of 15.6 ± 2.79 and a tissue to tissue ratio at 2 h ([1]; tumor and blood, 0.1 MBq) of 41.8 ± 5.13. For the same compound, the tissue to tissue ratio at 0.5 h ([1]; tumor and liver, 0.1 MBq) was 2.95 ± 0.33, the tissue to tissue ratio at 1 h ([1]; tumor and liver, 0.1 MBq) was 2.86 ± 0.3 and the tissue to tissue ratio at 2 h ([1]; tumor and liver, 0.1 MBq) was 3.21 ± 0.53. The tissue to tissue ratio at 0.5 h ([1]; tumor and lung) was 2.07 ± 0.15, the tissue to tissue ratio at 1 h ([1]; tumor and lung) was 2.35 ± 0.24 and the tissue to tissue ratio at 2 h ([1]; tumor and lung) was 2.71 ± 0.12. It also gave a tissue to tissue ratio at 0.5 h ([1]; tumor and muscle) of 5.04 ± 0.68, a tissue to tissue ratio at 1 h ([1]; tumor and muscle) of 5.09 ± 0.51 and a tissue to tissue ratio at 2 h ([1]; tumor and muscle) of 9.42 ± 1.25. The tissue uptake at 0.5 h ([1]; tumor, 0.1 MBq) was 8.85 ± 0.67 %ID/g, the tissue uptake at 1 h ([1]; tumor, 0.1 MBq) was 8.17 ± 1.1 %ID/g and the tissue uptake at 2 h ([1]; tumor, 0.1 MBq) was 7.82 ± 0.76 %ID/g. The “Tumor uptake on the basis of SPECT quantification” value [4] was roughly 8.2 %ID/cm^3, the tissue uptake per volume at 1 h [5] was 3.5 %ID/mL and the “Time remained stable in the kit matrix postlabeling” value [3] was “more than 6 h”.

From PMC4166031 (Bioconjugate Chemistry, 2014)
